Experimental data from ChEMBL document CHEMBL4513216, “Probing the Open Global Health Chemical Diversity Library for Multistage-Active Starting Points for Next-Generation Antimalarials” (ACS Infect Dis, 2020).

Test: Toxicity liver stage against HepG2, at 10uM
Assay type: cell-based
Design: test concentration 10 uM, cell line HepG2-A16-CD81EGFP
Settings: human, HepG2-A16-CD81EGFP cells; read-out: INHIBITION
How it was run: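 Uninfected HepG2-A16-CD81EGFP cells, 3 × 10^3 per well, 1536-well, plated on prespotted compound at 10 μM final, parasite-free screening media added to match infected plates; puromycin 10 μM positive, DMSO 0.5% negative; run in parallel with 48 h PbLuc assay at 37 °C, 5% CO2; viability by CellTiter-Glo luminescence, normalized to controls.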

Compared with CC(C)(C)c1c[nH]c([C@@H]2COCCN2C2CCOCC2)n1, Cc1ccc(C(=O)N2CCOCC3(CCN(C4CCOCC4)C3)C2)o1 (stereo not given) is higher in cytotoxicity at 10 µM: -5.8% for the first, -0.152% for the second.

First: CO[C@H]1COCCN(C(=O)c2ccno2)C1
Second: O=C(c1ccc(C2CCCO2)s1)N1CCCOCC1 (stereo not given)
The cytotoxicity at 10 µM of the first is higher: 2.42% for the first, -0.256% for the second.

Going from O=C(NC[C@H]1C[C@@H]2CCN1C[C@@H]2CN1CCCCC1)c1ccco1 to O=C(NCCCN1CCCCC1)c1n[nH]c(=O)c2ccccc12, the cytotoxicity at 10 µM falls from 7.32% to -30.9%.

First: CCN1CC(COc2ccccc2)Oc2ncccc2S1(=O)=O (stereo not given)
Second: CN(CCc1ccccc1)Cc1c(C2CC2)[nH]c2ncccc12
The cytotoxicity at 10 µM of the first is lower: -0.947% for the first, 0.145% for the second.

First: COC(=O)CNC(=O)Cn1ccc2ccc(F)cc21
Second: CC(C)N(C)CC(=O)NCC(O)c1cc2ccccc2s1 (stereo not given)
The cytotoxicity at 10 µM of the first is higher: -1.33% for the first, -3.91% for the second.

Going from O=C(c1ccsc1)N1CCC(c2nnc(C3CC3)o2)CC1 to Cn1cc(C(=O)N2CCC(c3ncc[nH]3)CC2)cn1, the cytotoxicity at 10 µM falls from 12.3% to -5.42%.

Going from Cc1cc(S(=O)(=O)NCC(O)c2sccc2C)ccc1F (stereo not given) to COc1cc(C(=O)NS(=O)(=O)c2cccc(C#N)c2)ccc1C, the cytotoxicity at 10 µM falls from -1.81% to -9.29%.

First: COC1(CNC(=O)c2ccoc2)CCSC1 (stereo not given)
Second: CC(=O)c1cccc(NC(=O)CN2CCCCC2C)c1 (stereo not given)
The cytotoxicity at 10 µM of the first is lower: -10.8% for the first, -0.684% for the second.

First: O=C(NCCn1ccc(-c2ccccn2)n1)C1CCC1
Second: NCC1CCC(C(NC(=O)c2cccc(F)c2)c2ccccn2)CC1 (stereo not given)
The cytotoxicity at 10 µM of the first is higher: 4.23% for the first, -6.83% for the second.

First: COC1CCN(c2ccc(NC(=O)Cn3cccc3)cc2)CC1
Second: CCCC(=O)NCc1ccc(N2CCCCC2)cc1
The cytotoxicity at 10 µM of the first is lower: 2.99% for the first, 3.54% for the second.

Going from Cc1cc(C(=O)N2CCCC3(COCCN(c4ccccc4)C3)C2)[nH]n1 (stereo not given) to Cc1nc(CN2CCOCC3(CCN(c4ccccn4)C3)C2)cs1 (stereo not given), the cytotoxicity at 10 µM rises from -1.56% to 12.8%.

Compared with C[C@H]1C[C@H]2CN(C(=O)c3cccc4c3OCCO4)CC[C@H]2O1, Cc1cc(C)n(C2CCCN(C(=O)c3cc(C4CC4)on3)C2)n1 (stereo not given) is lower in cytotoxicity at 10 µM: -0.91% for the first, -1.11% for the second.

First: O=C1CC(c2ccccc2Br)c2sc(N3CCOCC3)nc2N1 (stereo not given)
Second: O=C(CSc1nc2n[nH]cc2c(=O)n1-c1ccccc1)N1CCOCC1
The cytotoxicity at 10 µM of the first is higher: 9.4% for the first, -8.21% for the second.

First: COc1cccc(-c2ccnc3nc(N4CCCCC4)[nH]c(=O)c23)c1
Second: COc1ccc(-c2noc(C(=O)NCCN3CCCCC3)n2)cc1OC
The cytotoxicity at 10 µM of the first is higher: 7.97% for the first, -6.24% for the second.

First: CC(C)N(C)Cc1nnc2n1CCCN(C(=O)c1ccco1)C2
Second: CCc1nnc2n1CCN(C(=O)c1cnc(C3CC3)s1)C2
The cytotoxicity at 10 µM of the first is lower: -1.17% for the first, 9.21% for the second.

First: NC(=O)C1CCN(C(=O)c2ccc(Cn3cc(Br)cn3)cc2)CC1
Second: O=C(Cc1ccc(Cl)cc1)N[C@@H]1CCC[C@@H](O)[C@@H]1O
The cytotoxicity at 10 µM of the first is lower: -6.24% for the first, 2.3% for the second.

Going from CC(Nc1ncnc2c1NC(=O)CN2)c1ccccn1 (stereo not given) to Cc1noc(C(C)SCc2ccccn2)n1 (stereo not given), the cytotoxicity at 10 µM falls from 7.66% to -6.67%.

Going from OCCN1CCC(Cc2nccs2)CC1 to Cc1cc(C)n(CC(=O)N(CC2CN(C)CCO2)c2nccs2)n1 (stereo not given), the cytotoxicity at 10 µM falls from 5.97% to -5.85%.

Compared with Cc1ccnc(C2CN(Cc3ccc(-c4ccccc4C(=O)O)o3)C2)n1, Cc1cccc(-c2noc(CN3CC(n4cccn4)C3)n2)c1 is lower in cytotoxicity at 10 µM: 2.51% for the first, -0.0158% for the second.

Compared with CC(C)CCN1CCCC12Cc1ccccc1CNC2=O (stereo not given), Cn1c(CN2CC[C@](C)(O)C(C)(C)C2)cc2ccccc21 is lower in cytotoxicity at 10 µM: 7.61% for the first, -3.6% for the second.

Going from CCc1nnsc1C(=O)NCCc1nnc2n1CCC2 to Cc1csc(CNC(=O)NC2CCCc3c2cnn3CCO)n1 (stereo not given), the cytotoxicity at 10 µM rises from 3.16% to 13.7%.

First: Cc1cc(CN2CCN(Cc3ccc(C#N)cc3OC(F)F)CC2)no1
Second: CCn1ccnc1CN1CCN(CCOc2ccccc2C#N)CC1
The cytotoxicity at 10 µM of the first is higher: 1.81% for the first, -8.21% for the second.

First: Cc1ccc(O)c(C(=O)NCCCS(=O)(=O)Cc2ccccc2)c1
Second: Cc1cccc(C(=O)N(CCCO)S(=O)(=O)c2cccs2)c1
The cytotoxicity at 10 µM of the first is higher: 33.6% for the first, 8.01% for the second.

Going from CCN(Cc1ccoc1)C(=O)c1ccncc1O to CCCc1nc(C(=O)N(C)Cc2cnn(-c3cccc(OC)c3)c2)cs1, the cytotoxicity at 10 µM falls from 6.85% to 6.39%.

Compared with CC(=O)C(Cc1ccccc1)NC(=O)CSc1nccn1C1CC1 (stereo not given), O=c1[nH]c(CCN2CCCC2Cn2cccn2)nc2ccccc12 (stereo not given) is lower in cytotoxicity at 10 µM: 5.22% for the first, -8.05% for the second.

Going from CC(C)Oc1ccc(CNC(=O)C2CCC(=O)N2)cn1 (stereo not given) to CC(C)Sc1ncccc1C(=O)NCc1ccc(CS(C)(=O)=O)cc1, the cytotoxicity at 10 µM falls from 10.5% to 3.78%.

Going from Cc1cc(CN(C)C(=O)NCc2ccco2)no1 to CN(Cc1ccco1)C(=O)Nc1cc(C(F)(F)F)c[nH]c1=O, the cytotoxicity at 10 µM rises from 1.58% to 2.79%.

Going from Cc1ccc(CNc2ccc(N3CCC(CO)CC3)cn2)o1 to O=C1CCCN1c1cccc(N2CCC(NCCc3cscn3)CC2)c1, the cytotoxicity at 10 µM falls from 19.1% to -26%.

First: O=C(NC1CCN(C2CC2)C1)c1cn(-c2ccc(F)cc2)nn1 (stereo not given)
Second: O=C(NC1CCN(C(=O)C2CCCCC2)C1)c1ccncc1Cl (stereo not given)
The cytotoxicity at 10 µM of the first is lower: -2.25% for the first, 10.4% for the second.

Compared with CCc1[nH]c(C2(N)CCCC2)nc(=O)c1C, CCN1CCC(CNc2nccc(C)n2)(N(C)C)CC1 is higher in cytotoxicity at 10 µM: -1.29% for the first, -0.51% for the second.

Going from COc1c(CNCc2cccc(CN3CCOCC3)c2)c(C)nn1C to COc1ccc(OCCN2CCN(Cc3nccn3C)CC2)cc1, the cytotoxicity at 10 µM falls from 11.1% to -6.25%.

Compared with Cc1cc(C)n(-c2cncc(N3CCN(C(=O)C(C)C)CC3)n2)n1, Cc1nc(N2CCCN(C(=O)c3ccsc3)CC2)c2cnn(C)c2n1 is lower in cytotoxicity at 10 µM: -2.9% for the first, -10.8% for the second.

First: CCS(=O)(=O)CC(=O)N1CCCC1c1noc(C2CC2)n1 (stereo not given)
Second: Cc1n[nH]c(C)c1NC(=O)CN1CCCC1c1noc(C(C)C)n1 (stereo not given)
The cytotoxicity at 10 µM of the first is lower: -12.9% for the first, 6.45% for the second.

Compared with COc1cc(NC(=O)c2ccc(C)c(F)c2)c(C(=O)N(C)C)cc1OC, Cc1ccc(C(=O)N2C[C@H](NS(C)(=O)=O)[C@@H](C(C)C)C2)cc1F is lower in cytotoxicity at 10 µM: 2.82% for the first, -2.36% for the second.

First: CC(C)c1nnc(CNCC2CCCN2c2cccnn2)o1 (stereo not given)
Second: CC(C)c1nc2n(n1)CC(NCc1ncc(-c3ccccc3)o1)CC2 (stereo not given)
The cytotoxicity at 10 µM of the first is higher: 1.05% for the first, -0.361% for the second.

Compared with CC1(C)CN(CC(F)(F)F)CCN1CC(=O)NC1CC1, CC(=O)NC1CCCN(C(=O)CNc2cccc(C)c2Cl)C1 (stereo not given) is lower in cytotoxicity at 10 µM: 12.5% for the first, -4.69% for the second.

First: Cc1[nH]ccc1C(=O)N1CCCN1C(=O)OC(C)(C)C
Second: COc1nn(C)c2c1CCCN(C(=O)c1c[nH]cn1)C2
The cytotoxicity at 10 µM of the first is higher: -6.49% for the first, -100% for the second.

Going from CN(Cc1cccnc1)C[C@H]1OC[C@@H]2CCN(c3ncccn3)C[C@@H]21 to c1cncc(CN2CCOC(c3ncn4c(C5CC5)cccc34)C2)c1 (stereo not given), the cytotoxicity at 10 µM rises from -108% to 1.79%.

Compared with CN(C)C(=O)N1C[C@@H]2COC[C@]2(CNS(C)(=O)=O)C1, Cc1cnc(N2CC[C@@H]3OC(COCC(=O)N(C)C)CC[C@@H]32)nc1 (stereo not given in full) is higher in cytotoxicity at 10 µM: -1.47% for the first, 7.98% for the second.

Compared with Cc1nc[nH]c1CN1CCN(C(=O)C2CC2)[C@H]2CS(=O)(=O)C[C@H]21, Cn1ccnc1CN1CCN(Cc2ccncc2)[C@@H]2CS(=O)(=O)C[C@@H]21 is higher in cytotoxicity at 10 µM: 0.855% for the first, 1.5% for the second.

First: COc1ccc(C(=O)C2CCCN(Cc3cnn(C)c3C)C2)c(OC)c1 (stereo not given)
Second: COc1c(C2CCCN2C(=O)c2nccnc2N)c(C)nn1C (stereo not given)
The cytotoxicity at 10 µM of the first is lower: -8.85% for the first, -5.55% for the second.

Compared with OC1(CN2CCCC2)CCCN(c2ncnc3[nH]cnc23)C1 (stereo not given), CC(C)N1CC2(CCCN(c3ncc(Cl)cc3F)C2)CCC1=O (stereo not given) is higher in cytotoxicity at 10 µM: 11.3% for the first, 12.2% for the second.

Going from O=S(=O)(NCCn1cc(C2CCOC2)nn1)c1ccc(Cl)cc1 (stereo not given) to CS(=O)(=O)CCc1ncnn1-c1ccc(F)c(Cl)c1, the cytotoxicity at 10 µM rises from -4.89% to -4.56%.

Compared with CC(C)C1CN(C(=O)c2cc(C3CC3)n[nH]2)CCC(=O)N1CC1CC1 (stereo not given), Cc1nc(C)n(C2CCCN(C(=O)c3csc(C)n3)C2)n1 (stereo not given) is lower in cytotoxicity at 10 µM: -9.55% for the first, -18.7% for the second.

First: N#Cc1cccc(N2CCC3(CC2)Nc2ccccc2NC3=O)n1
Second: Cn1cc(N2CC3(CCN(Cc4ccccc4)CC3)OCC2=O)cn1
The cytotoxicity at 10 µM of the first is higher: 5.57% for the first, 5.25% for the second.

Compared with O=C(O)c1cnc(N2CC[C@H](N3CCOCC3)[C@H](CCCO)C2)c(Cl)c1, COc1cc2c(cc1CN1CCCCC1CN1CCOCC1)CCC2 (stereo not given) is lower in cytotoxicity at 10 µM: 4.6% for the first, -4.57% for the second.

Going from Cc1nc(CN(C)Cc2nc(-c3ccccc3)no2)co1 to CN(Cc1ccc2c(c1)OCO2)Cc1nc2c(cnn2C)c(=O)[nH]1, the cytotoxicity at 10 µM falls from -1.86% to -3.63%.

Going from CN(C)C(C(=O)N1CCC(c2ncc[nH]2)CC1)c1ccc2c(c1)OCO2 (stereo not given) to Cc1nc(C)n(C2CCCN(C(=O)c3ccnc(N(C)C)c3)C2)n1 (stereo not given), the cytotoxicity at 10 µM falls from 2.8% to -8.36%.

Compared with CCc1[nH]c2c(CNc3cncc(C(=O)N(C)C)n3)cc(C)cc2c1C, COc1cc(N(C)CCCn2nc(C)cc2C)ncn1 is higher in cytotoxicity at 10 µM: -10.2% for the first, 1.6% for the second.

Compared with COc1cc(CCC(=O)NC(C)C(=O)O)ccc1OCC(F)(F)F (stereo not given), CC(NC(=O)NCc1c(F)cccc1Cl)(C(=O)O)c1ccco1 (stereo not given) is lower in cytotoxicity at 10 µM: -2.15% for the first, -3.23% for the second.

Compared with CCc1cnc(CN(C(C)=O)C2CCN(CCc3ccccn3)C2)o1 (stereo not given), c1ccc(CO[C@H]2CO[C@@]3(CCN(Cc4ccoc4)C3)C2)nc1 is lower in cytotoxicity at 10 µM: -2.72% for the first, -15.3% for the second.

First: CCC(C)N(CCOC)Cc1nc2c(cnn2C)c(=O)[nH]1 (stereo not given)
Second: CC(=O)Nc1ccc(Oc2cc(C)nc(C3CCCNC3)c2)cc1 (stereo not given)
The cytotoxicity at 10 µM of the first is lower: -12.4% for the first, 2.58% for the second.

Compared with Cc1csc(N2CCCN(C(=O)Cc3cccs3)CC2)n1, O=C1CO[C@@H]2CN(Cc3cccs3)C[C@H]2N1Cc1ccncc1 is higher in cytotoxicity at 10 µM: -6.87% for the first, 2.08% for the second.

Compared with CC(C)(C)NC(=O)C1CSCN1S(=O)(=O)c1ccc(F)cc1 (stereo not given), Cc1nc(CO[C@@H]2CN(Cc3ccsc3)[C@@H]3COC[C@@H]32)cs1 is higher in cytotoxicity at 10 µM: 0.65% for the first, 3.04% for the second.

Compared with COC1COC2(CCN(CC3CCOCC3)CC2)C1 (stereo not given), Cc1ccc(CN2C[C@@H]3CN(CC4CCOCC4)CCO[C@@H]3C2)s1 is higher in cytotoxicity at 10 µM: -110% for the first, -12.7% for the second.
